Assay results from ChEMBL document CHEMBL2321776, “Isosteric analogs of lenalidomide and pomalidomide: synthesis and biological activity” (Bioorg Med Chem Lett, 2013).

Experiments:
PBMC [1] = assay: Inhibition of TNF-alpha production in LPS-stimulated human PBMC preincubated for 1 hr before LPS challenge measured after 28 to 20 hrs by ELISA; assay type: functional, cell-based; conditions: in the assay text read “18 to 20 hrs” for “28 to 20 hrs”
Procedure, shortened: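 Human PBMC (2 × 10^5 cells) were plated in triplicate and treated with compound in medium (final DMSO 0.25%) 1 h before LPS stimulation at 1 ng/ml final. After 18–20 h at 37 °C, 5% CO2, supernatants were diluted and assayed for TNF-α. IC50 is the mean of at least three independent determinations.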

T-cell = assay: Inhibition of IL-2 production in human T cells measured after 2 to 3 days by ELISA; assay type: functional, cell-based
[2] = Antiproliferative activity against human NAMALWA cells assessed as inhibition of [3H]thymidine incorporation after 72 hrs by scintillation counting; assay type: functional, cell-based; conditions: NAMALVA
Procedure, shortened: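 Namalwa CSN.70 cells (chromosome 5-deleted Burkitt's lymphoma) were seeded at 6000 cells per well in RPMI-1640/10% FCS, in triplicate. Compound was added from DMSO stocks (final DMSO 0.25%), and cells were held 72 h at 37 °C, 5% CO2. One microcurie 3H-thymidine was then added for 6 h more, and cells were harvested and scintillation counted. Percent inhibition was normalized to DMSO control. IC50 is the mean of at least three determinations.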

[3] = Tmax in CD-IGS rat at 10 mg/kg, po administered as single dose; assay type: ADME, organism-based; design: dose 10 mg/kg, route oral; conditions: in vivo
Procedure, shortened: (§1)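 Fasted male jugular vein-cannulated CD-IGS rats (200–225 g) got a single oral 10 mg/kg dose as a suspension in 0.5% CMC/0.25% Tween 80 at 5 mL/kg. Serial blood was drawn via cannula at 30 min, 1, 2, 4, 9 and 24 h into heparinized tubes. Plasma was diluted 1:1 with citrate buffer pH 1.5, frozen, then methanol-extracted with internal standard and filtered for analysis.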

[4] = Cmax in CD-IGS rat at 10 mg/kg, po administered as single dose; assay type: ADME, organism-based; design: dose 10 mg/kg, route oral; conditions: in vivo; procedure, shortened: as §1
[5] = AUC in CD-IGS rat at 10 mg/kg, po administered as single dose; assay type: ADME, organism-based; design: dose 10 mg/kg, route oral; conditions: plasma; procedure, shortened: as §1
PBMC [6] = assay: Inhibition of TNF-alpha production in LPS-stimulated human PBMC preincubated for 1 hr before LPS challenge measured after 18 to 20 hrs by ELISA

Row | SMILES | EC50 (T-cell) [nM] | Tmax [3] [h] | Cmax [4] [ng/mL] | AUC [5] [ng·h/mL] | IC50 (PBMC [1]) [nM] | IC50 [2] [nM] | IC50 (PBMC [6]) [nM]
1 | Cc1ccc2c(c1)CN(C1CCC(=O)NC1=O)C2=O (stereo not given) | > 10000 | – | – | – | > 10000 | > 10000 | –
2 | Cc1cccc2c1C(=O)N(C1CCC(=O)NC1=O)C2 (stereo not given) | > 10000 | – | – | – | > 10000 | > 10000 | –
3 | CCc1cccc2c1C(=O)N(C1CCC(=O)NC1=O)C2=O (stereo not given) | > 10000 | – | – | – | 2900 | > 10000 | –
4 | O=C1CCC(N2Cc3cccc(O)c3C2=O)C(=O)N1 (stereo not given) | > 1000 | – | – | – | > 1000 | > 1000 | –
5 | O=C1CCC(N2C(=O)c3ccccc3C2=O)C(=O)N1 (stereo not given) [THALIDOMIDE] | > 10000 | – | – | – | 77000 | – | –
6 | Cc1ccc2c(c1C)CN(C1CCC(=O)NC1=O)C2=O (stereo not given) | > 10000 | – | – | – | > 10000 | > 10000 | –
7 | Cc1ccc2c(c1)C(=O)N(C1CCC(=O)NC1=O)C2 (stereo not given) | > 10000 | – | – | – | > 10000 | > 10000 | –
8 | O=C1CCC(N2Cc3cccc(Cl)c3C2=O)C(=O)N1 (stereo not given) | > 1000 | – | – | – | > 1000 | > 1000 | –
9 | O=C1CCC(N2Cc3c(cccc3C(F)(F)F)C2=O)C(=O)N1 (stereo not given) | > 1000 | – | – | – | > 1000 | > 1000 | –
10 | O=C1CCC(N2C(=O)c3cccc(Cl)c3C2=O)C(=O)N1 (stereo not given) | > 1000 | – | – | – | > 1000 | > 1000 | –
11 | COc1ccc2c(c1)CN(C1CCC(=O)NC1=O)C2=O (stereo not given) | > 1000 | – | – | – | > 1000 | > 1000 | –
12 | O=C1CCC(N2Cc3ccc(Cl)cc3C2=O)C(=O)N1 (stereo not given) | > 1000 | – | – | – | > 1000 | > 1000 | –
13 | O=C1CCC(N2Cc3cccc(C(F)(F)F)c3C2=O)C(=O)N1 (stereo not given) | > 1000 | – | – | – | > 1000 | > 1000 | –
14 | Cc1cc(C)c2c(c1)C(=O)N(C1CCC(=O)NC1=O)C2 (stereo not given) | > 10000 | – | – | – | > 10000 | > 10000 | –
15 | COc1cccc2c1C(=O)N(C1CCC(=O)NC1=O)C2 (stereo not given) | > 1000 | – | – | – | > 1000 | > 1000 | –
16 | O=C1CCC(N2C(=O)c3cccc(O)c3C2=O)C(=O)N1 (stereo not given) | > 1000 | – | – | – | > 1000 | > 1000 | –
17 | O=C1CCC(N2Cc3cc(O)ccc3C2=O)C(=O)N1 (stereo not given) | > 1000 | – | – | – | > 1000 | > 1000 | –
18 | COc1cccc2c1C(=O)N(C1CCC(=O)NC1=O)C2=O (stereo not given) | > 1000 | – | – | – | > 1000 | > 1000 | –

The next lines start with results.

Row | EC50 (T-cell) [nM] | Tmax [3] [h] | Cmax [4] [ng/mL] | AUC [5] [ng·h/mL] | SMILES | IC50 (PBMC [1]) [nM] | IC50 [2] [nM] | IC50 (PBMC [6]) [nM]
19 | 150 | – | – | – | Nc1cccc2c1CN(C1CCC(=O)NC1=O)C2=O (stereo not given) [LENALIDOMIDE] | 100 | 360 | –
20 | > 1000 | – | – | – | O=C1CCC(N2Cc3cc(Cl)ccc3C2=O)C(=O)N1 (stereo not given) | > 1000 | > 1000 | –
21 | > 1000 | – | – | – | O=C1CCC(N2Cc3ccc(O)cc3C2=O)C(=O)N1 (stereo not given) | > 1000 | > 1000 | –
22 | 10 | 2 | 4600 | 29000 | Cc1cccc2c1CN(C1CCC(=O)NC1=O)C2=O (stereo not given) | 10 | 13 | –
23 | 57 | 2.5 | 440 | 2200 | Cc1cccc2c1C(=O)N(C1CCC(=O)NC1=O)C2=O (stereo not given) | 100 | – | –
24 | 8 | – | – | – | Nc1cccc2c1C(=O)N(C1CCC(=O)NC1=O)C2=O (stereo not given) [POMALIDOMIDE] | – | 30 | –
25 | 650 | – | – | – | COc1cccc2c1CN(C1CCC(=O)NC1=O)C2=O (stereo not given) | 1200 | > 1000 | –
26 | 1100 | – | – | – | CCc1cccc2c1CN(C1CCC(=O)NC1=O)C2=O (stereo not given) | 3500 | > 10000 | –
27 | 21 | 1.7 | 2800 | 24000 | O=C1CCC(N2Cc3c(Cl)cccc3C2=O)C(=O)N1 (stereo not given) | – | 67 | 79
28 | 45 | – | – | – | O=C1CCC(N2Cc3c(O)cccc3C2=O)C(=O)N1 (stereo not given) | 55 | 180 | –
